# Assay results reported in paper PMC7408256 (ACS Omega, 2020).
# pIC50, pKi: −log10 of the molar value.
# What was measured:
# K-562 = assay: NCI one-dose screen: K-562; format: cell-based; settings: Homo sapiens, K562, read-out: Growth inhibition percentage (GI %)
# How it was run: (§1)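 Cells grown in RPMI 1640 with 5% FBS and 2 mM L-glutamine, seeded at 5000–40,000 cells/well, preincubated 24 h at 37 °C and 5% CO2. Time-zero plates were TCA-fixed. Test compound (DMSO stock diluted in gentamicin medium) was added at a final 10^-5 M for 48 h. Cells were TCA-fixed (80% for suspension lines), SRB-stained and read at 515 nm. GI% = 100 − % growth versus untreated control.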
# MOLT-4 = assay: NCI one-dose screen: MOLT-4; format: cell-based; settings: Homo sapiens, MOLT-4, read-out: Growth inhibition percentage (GI %)
# How it was run: as §1
# SR = assay: NCI one-dose screen: SR; format: cell-based; settings: Homo sapiens, read-out: Growth inhibition percentage (GI %)
# How it was run: (§2)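 Human tumour lines grown in RPMI 1640 with 5% FBS and 2 mM L-glutamine, seeded at 5000–40,000 cells/well, 24 h at 37 °C, 5% CO2. Time-zero plates TCA-fixed. Test compound (DMSO stock at 400× final) added to a final 10 µM, 48 h at 37 °C. Cells fixed with cold TCA (50% adherent, 80% suspension) and stained with sulforhodamine B; absorbance read at 515 nm. GI% = 100 − % growth relative to untreated control.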
# EKVX = assay: NCI one-dose screen: EKVX; format: cell-based; settings: Homo sapiens, read-out: Growth inhibition percentage (GI %)
# How it was run: as §1
# NCI-H460 = assay: NCI one-dose screen: NCI-H460; format: cell-based; settings: Homo sapiens, NCI-H460, read-out: Growth inhibition percentage (GI %)
# How it was run: as §1
# HCC-2998 = assay: NCI one-dose screen: HCC-2998; format: cell-based; settings: Homo sapiens, HCC 2998, read-out: Growth inhibition percentage (GI %)
# How it was run: as §1
# HCT-116 = assay: NCI one-dose screen: HCT-116; format: cell-based; settings: Homo sapiens, HCT-116, read-out: Growth inhibition percentage (GI %), HCT-116, colon cancer; single dose 10 μM
# How it was run: as §1
# SF-539 = assay: NCI one-dose screen: SF-539; format: cell-based; settings: Homo sapiens, SF-539, read-out: Growth inhibition percentage (GI %)
# How it was run: as §1
# SNB-19 = assay: NCI one-dose screen: SNB-19; format: cell-based; settings: Homo sapiens, SNB-19, read-out: Growth inhibition percentage (GI %)
# How it was run: as §1
# SK-MEL-2 = assay: NCI one-dose screen: SK-MEL-2; format: cell-based; settings: Homo sapiens, SK-MEL-2, read-out: Growth inhibition percentage (GI %)
# How it was run: as §1
# OVCAR-3 = assay: NCI one-dose screen: OVCAR-3; format: cell-based; settings: Homo sapiens, OVCAR-3, read-out: Growth inhibition percentage (GI %)
# How it was run: as §1
# 786-0 = assay: NCI one-dose screen: 786-0; format: cell-based; settings: Homo sapiens, 786-0, read-out: Growth inhibition percentage (GI %)
# How it was run: as §1
# RXF 393 = assay: NCI one-dose screen: RXF 393; format: cell-based; settings: Homo sapiens, RXF 393, read-out: Growth inhibition percentage (GI %)
# How it was run: as §1
# MCF7 = assay: NCI one-dose screen: MCF7; format: cell-based; settings: Homo sapiens, MCF7, read-out: Growth inhibition percentage (GI %)
# How it was run: as §1
# MDA-MB-231 = assay: NCI one-dose screen: MDA-MB-231; format: cell-based; settings: Homo sapiens, MDA-MB-231, read-out: Growth inhibition percentage (GI %)
# How it was run: as §1
# NCI 58 human cell lines = assay: NCI one-dose screen: whole panel summary; format: cell-based
# How it was run: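 NCI 58-line single-dose screen in nine subpanels. Cells were exposed for 48 h at 37 °C to a final 10 µM test compound. Growth was measured by sulforhodamine B staining against time-zero and untreated-control plates. For each compound, percent growth relative to untreated cells was averaged across the panel as mean % growth. GI% per line = 100 − % growth.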
# [1] = system: newly formed blood capillaries of HET-CAM; assay: HET-CAM angiogenesis study; format: in vivo, hen
# How it was run: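 Fertilized hen eggs were incubated 9 days at 37 °C with rotation, in groups of three. Test compound at 40 μM in 40 μL of 40% DMSO in saline was dropped onto a 5 mm filter-paper disc on the CAM. Control got 40 μL vehicle. On day 11 each egg was angiographed. Newly formed small vessels within a 100 mm2 circle were counted by image analysis. One-way ANOVA with Dunnett's test.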
# chick embryos / HET-CAM = assay: HET-CAM mortality and toxicity; format: in vivo, hen; settings: 40 μM, 40 μL in 40% DMSO in sterile saline, applied 9th day, examined 11th day
# How it was run: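 Hen eggs were incubated at 37 °C with 2-hourly rotation and candled on day 5; dead eggs were excluded. A window was opened and taped. On day 9, 40 μL of test compound (40 or 100 μM, in 40% or 100% DMSO in saline) went onto a 5 mm filter disc at a low-vessel-density CAM area, 3 eggs/concentration. Embryo toxicity and mortality were assessed by candling on day 11.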
# A549/ATCC = assay: NCI one-dose screen: A549/ATCC; format: cell-based; settings: Homo sapiens, A549, read-out: Growth inhibition percentage (GI %)
# How it was run: as §1
# TK-10 = assay: NCI one-dose screen: TK-10; format: cell-based; settings: Homo sapiens, TK-10, read-out: Growth inhibition percentage (GI %)
# How it was run: as §2
# PC-3 = assay: NCI one-dose screen: PC-3; format: cell-based; settings: Homo sapiens, PC-3, read-out: Growth inhibition percentage (GI %)
# How it was run: as §1
# T-47D = assay: NCI one-dose screen: T-47D; format: cell-based; settings: Homo sapiens, T47D, read-out: Growth inhibition percentage (GI %)
# How it was run: as §2
# VEGFR2 = settings: cited from earlier work
# c-Met kinase = settings: read-out: IC50 c-Met; cited from earlier work
# multiple tyrosine kinase = settings: target not named at the place (multiple tyrosine kinase; context VEGFR2) ref 14; cited from earlier work
# [2] = 40 μM, versus 40% DMSO negative control
structure (smiles),measurement,setting,value
"O=C1Nc2ccccc2C1=NNc1nnc2n1N=C(c1ccccc1)CS2 [6a, 3-(2-(6-Phenyl-7H-[1,2,4]triazolo[3,4-b][1,3,4]thiadiazin-3-yl)hydrazineylidene)indolin-2-one]",inhibition at 10 µM,K-562,23%
same,inhibition at 10 µM,MOLT-4,13%
same,inhibition at 10 µM,SR,23%
same,inhibition at 10 µM,EKVX,13%
same,inhibition at 10 µM,NCI-H460,17%
same,inhibition at 10 µM,HCC-2998,19%
same,inhibition at 10 µM,HCT-116,14%
same,inhibition at 10 µM,SF-539,18%
same,inhibition at 10 µM,SNB-19,17%
same,inhibition at 10 µM,SK-MEL-2,13%
same,inhibition at 10 µM,OVCAR-3,12%
same,inhibition at 10 µM,786-0,19%
same,inhibition at 10 µM,RXF 393,18%
same,inhibition at 10 µM,MCF7,29%
same,inhibition at 10 µM,MDA-MB-231,12%
same,GI (range over the susceptible cell lines listed in the sentence),"NCI 58 human cell lines; single dose 10 μM, cell lines as listed in the sentence",35–57%
same,increase in the number of newly formed blood capillaries,[1]; [2],33%
"Cc1ccc(C2=Nn3c(NN=C4C(=O)Nc5ccccc54)nnc3SC2)cc1 [6c, 3-(2-(6-(p-Tolyl)-7H-[1,2,4]triazolo[3,4-b][1,3,4]thiadiazin-3-yl)hydrazineylidene)-indolin-2-one]",toxicity / mortality against HET-CAM and the chick embryos,chick embryos / HET-CAM,toxic
"COc1ccc(C2=Nn3c(N/N=C4\C(=O)Nc5ccc(F)cc54)nnc3SC2)cc1 [6j, 5-Fluoro-3-(2-(6-(4-methoxyphenyl)-7H-[1,2,4]triazolo[3,4-b][1,3,4]thiadiazin-3-yl) hydrazineylidene)indolin-2-one]",toxicity / mortality against HET-CAM and the chick embryos,chick embryos / HET-CAM,toxic
"COc1ccc(C2=Nn3c(NN=C4C(=O)Nc5ccc(Cl)cc54)nnc3SC2)cc1 [6l, 5-Chloro-3-(2-(6-(4-methoxyphenyl)-7H-[1,2,4]triazolo[3,4-b][1,3,4]thiadiazin-3-yl)hydrazineylidene)indolin-2-one]",inhibition at 10 µM,K-562,15%
same,inhibition at 10 µM,SR,23%
same,inhibition at 10 µM,A549/ATCC,23%
same,sensitive cell lines no.,"NCI 58 human cell lines; number of cell lines of the panel with GI % shown (higher than 10%), 10 μM",6
"COc1ccc(C2=Nn3c(NN=C4C(=O)Nc5ccc(OC)cc54)nnc3SC2)cc1 [6n, 5-Methoxy-3-(2-(6-(4-methoxyphenyl)-7H-[1,2,4]triazolo[3,4-b][1,3,4]thiadiazin-3-yl)hydrazineylidene)indolin-2-one]",inhibition at 10 µM,K-562,19%
same,inhibition at 10 µM,MOLT-4,12%
same,inhibition at 10 µM,A549/ATCC,29%
same,inhibition at 10 µM,TK-10,17%
same,inhibition at 10 µM,PC-3,10%
same,inhibition at 10 µM,T-47D,15%
same,change in the number of blood vessels (in words),[1]; [2],significant decrease
same,reduction in the number of newly formed blood capillaries (angiogenesis),"[1]; 40 μM, versus 40% DMSO negative control, 11th day",27%
"COc1ccc(C2=Nn3c(NN=C4C(=O)N(C)c5ccc(Cl)cc54)nnc3SC2)cc1 [6u, 5-Chloro-3-(2-(6-(4-methoxyphenyl)-7H-[1,2,4]triazolo[3,4-b][1,3,4]thiadiazin-3-yl)hydrazineylidene)-1-methylindolin-2-one]",toxicity / mortality against HET-CAM and the chick embryos,chick embryos / HET-CAM,toxic
"CCCN1C(=O)C(=NNc2nnc3n2N=C(c2ccc(OC)cc2)CS3)c2cc(Cl)ccc21 [6w, 5-Chloro-3-(2-(6-(4-methoxyphenyl)-7H-[1,2,4]triazolo[3,4-b][1,3,4]thiadiazin-3-yl)hydrazineylidene)-1-propylindolin-2-one]",toxicity / mortality against HET-CAM and the chick embryos,chick embryos / HET-CAM,toxic
"COc1ccc(C2=Nn3c(NN=C4C(=O)N(Cc5ccccc5)c5ccccc54)nnc3SC2)cc1 [6x, 1-Benzyl-3-(2-(6-(4-methoxyphenyl)-7H-[1,2,4]triazolo[3,4-b][1,3,4]thiadiazin-3-yl)hydrazineylidene)indolin-2-one]",change in the number of blood vessels (in words),[1]; [2],significant decrease
"C[C@@H]1C[C@H]2[C@@H]3CCC4=CC(=O)C=C[C@]4(C)[C@@]3(F)[C@@H](O)C[C@]2(C)[C@@]1(O)C(=O)CO [DEXA, dexamethasone, reference compound]",reduction in the number of newly formed blood capillaries,"[1]; DEXA 0.02 μg, positive control, versus 40% DMSO, P < 0.001",54%
Cc1[nH]c(/C=C2\C(=O)Nc3ccccc32)c(C)c1CCC(=O)O [Orantinib],pKi,VEGFR2; read-out: Ki VEGFR2,8.05
Cc1[nH]c(/C=C2\C(=O)Nc3ccc(S(=O)(=O)N(C)c4cccc(Cl)c4)cc32)c(C)c1C(=O)N1CCN(C)CC1 [SU11274],pIC50,c-Met kinase,7.92
Cc1[nH]c(/C=C2\C(=O)Nc3ccc(F)cc32)c(C)c1C(=O)NC[C@H](O)CN1CCOCC1 [SU14813],pIC50,VEGFR2; read-out: IC50 VEGFR2,7.40
CCN(CC)CCNC(=O)c1c(C)[nH]c(/C=C2\C(=O)Nc3ccc(F)cc32)c1C [sunitinib],pKi,multiple tyrosine kinase,8.05
